V1aR counter = activates human V1a receptor in oxytocin agonist counter-screen. P37288. CHO-V1R cells, Fluo-8 calcium fluorescence, agonist mode; 0% DMSO, 100% 3 nM vasopressin. activation, % at 3 µM. 320,000 compounds, 0.25% hits. AID 2797;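 active = activation above the mean activation of all tested compounds plus 3 SD, per screening run, cut at about 20% in these data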;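 also: signal is peak over basal fluorescence ratio across a 100 second FLIPR read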
OXTR potentiator = potentiates the human oxytocin receptor response; P30559; CHO-OTR cells, Fluo-8 calcium fluorescence, potentiator mode; 0% = oxytocin EC15, 100% = EC100; activation, % at 3 µM; 320,000 compounds, 0.061% hits;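 active = activation above that plate's cutoff, the mean activation of tested compounds plus 3 SD, cut at about 6.6% in these data, passing the limit was not always enough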
Target sequence (P30559 whole entry, looked up): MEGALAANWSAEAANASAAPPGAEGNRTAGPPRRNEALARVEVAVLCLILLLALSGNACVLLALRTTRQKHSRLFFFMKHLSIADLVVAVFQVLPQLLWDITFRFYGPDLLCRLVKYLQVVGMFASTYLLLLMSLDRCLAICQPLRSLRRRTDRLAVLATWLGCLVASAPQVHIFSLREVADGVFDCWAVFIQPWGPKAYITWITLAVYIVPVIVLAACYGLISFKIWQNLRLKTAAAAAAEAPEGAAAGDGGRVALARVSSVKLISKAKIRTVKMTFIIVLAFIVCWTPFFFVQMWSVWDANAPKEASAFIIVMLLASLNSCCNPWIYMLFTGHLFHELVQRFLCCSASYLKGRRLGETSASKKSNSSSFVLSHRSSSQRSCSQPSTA
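test system = CHO-OTR cells, human receptor | compound = single-point 3.0 µM | schedule = 6 min compound pre-incubation at room temperature, 100 s kinetic read | signal = Fluo-8 no-wash calcium dye fluorescence, excitation 470-495 nm, emission 515-575 nm | repeats = single well per compound, singlicate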
OX1R antag-1 = human HCRTR1 antagonism; inhibition, % at 5 µM; CHO/OX1R cells, Fluo-8 calcium fluorescence, orexin A; 330,000 compounds, 0.43% hits; O43613;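 active = inhibition above its plate's threshold, mean inhibition of all tested compounds on the plate plus 3 SD, cut at about 37% in these data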
OX1R antag-2 = antagonists of human orexin 1 receptor (OX1R). OX1R-expressing cells, FRET antagonist read-out. 330,000 compounds, 1.8% hits. O43613. inhibition, % at 6.6 µM. AID 485270; in the data active = inhibition mostly above about 38%, no sharp cut-off; inactive = mostly below about 40%
OXTR ag = activates the human oxytocin receptor; CHO-OTR cells, Fluo-8 calcium fluorescence; normalized: DMSO 0%, oxytocin 100%; AID 2435; activation, % at 3 µM; P30559; 320,000 compounds, 0.32% hits;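 active = activation above the mean of all tested compounds plus 3 SD, cutoff set per screening run, cut at about 20% in these data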;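 also: peak over basal fluorescence ratio from a 100 s FLIPR kinetic read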
CHO parental Ca = counter-screen for OX1R antagonists: effect in parental CHO cells; AID 463079; parental CHO-K1, ATP-induced calcium, Fluo-8 fluorescence; inhibition, % at 5.6 µM; 330,000 compounds, 0.63% hits;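 active = inhibition above that plate's mean sample inhibition plus 3 SD, cut at about 26% in these data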
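test system = CHO parental line | reagent = ATP stimulus | measured by = intracellular calcium via Fluo-8 no-wash fluorescent dye | control set = ATP and no-ATP DMSO wells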
Of the large screens only hits and unclear results are named; the others gave an inactive call. This is a sample that favours compounds with a hit; in the whole collection about 2.7% have one here.

Cc1ccc(S(=O)(=O)N(C)/N=C/c2ccc(C(=O)O)cc2)cc1	none
Cc1ccc(NC(=O)CN2CCCC2c2cccn2C)c(Br)c1 (configuration not stated)	none
O=C(Oc1ccc(C(=S)N2CCOCC2)cc1)c1ccccc1[N+](=O)[O-]	OX1R antag-2 56
Cc1ccc(/C=N/N(C)S(=O)(=O)c2ccc(C)cc2)cc1	CHO parental Ca 51
COc1cccc2c1nc(C)c1cc(C)oc12	none
N#C/C(=C\c1ccc(-c2nc3ccccc3s2)o1)C(N)=O	OX1R antag-2 51.7
Cc1ccc2nc(SCC(=O)c3ccc(Cl)s3)[nH]c2c1	OX1R antag-2 56
COc1ccc(CNC(=O)C[C@H]2C[C@H](C(=O)N3CCOCC3)[C@@]3(CCC4CCCC4)c4[nH]c5cc(CCC(=O)N(C)C)ccc5c4CCN3C2=O)cc1OC	none (no result: V1aR counter, OXTR potentiator, OXTR ag)
Cc1ccccc1N1C(=O)c2cccc3c(N(C)CCO)ccc(c23)C1=O	V1aR counter 23.6, OXTR ag 24.9
COc1ccc(CCNC(=O)CCNS(=O)(=O)c2cccc3nsnc23)cc1OC	OX1R antag-2 61
CN(C(=O)c1cccc(NC(=O)Cc2ccc([N+](=O)[O-])cc2)c1)C1CCCC1	none
COC(=O)c1ccccc1-c1ccc(/C=N/NC(=O)c2cc3ccccc3o2)o1	none
CCCCNc1c(-c2ccc(OC)c(Sc3ccc(OC)cc3)c2)nc2ccccn12	CHO parental Ca 45.1
COc1ccc(-c2cc(-c3c(O)c(OC)c4occc4c3OC)[nH]n2)cc1	none
COCC(=O)Nc1cc(C(=O)NCCc2ccccc2)ccc1Cl	none
COc1ccc(Cl)cc1NC(=O)CN(C)C(=O)c1cc(-c2ccncc2)nc2ccccc12	none
CC(C)C(NC(=O)OCc1ccccc1)C(=O)NC(Cc1ccc(O)cc1)C(=O)O (configuration not stated)	none
COc1ccc(NC(=O)C2CCCCN2S(=O)(=O)c2ccc(F)cc2)c(OC)c1 (configuration not stated)	none
CCn1c(SCC(=O)NC2CCCc3ccccc32)nnc1-c1ccncc1 (configuration not stated)	none
CC1(C)Cc2cccc(OCC(=O)OCc3nnc(-c4ccc([N+](=O)[O-])cc4)o3)c2O1	OX1R antag-2 49.6
Cc1ccc(S(=O)(=O)NCC(=O)N(CC(=O)NCC2CCCO2)Cc2ccccc2Cl)cc1 (configuration not stated)	none
O=[N+]([O-])c1cc(C=Nc2ccc3ccccc3c2)ccc1Br	OX1R antag-2 64
COc1cccc(NC(=O)Cn2nnc(-c3ccccc3N)n2)c1	none
Cn1c(=O)n(C)c2cc(N3CCOCC3)c(NC(=O)c3ccc(F)cc3)cc21	none
Cc1ccc(C(=O)NCC(=O)OCc2nnc(-c3ccc([N+](=O)[O-])cc3)o2)s1	OX1R antag-2 38.1
COc1ccc(CNC(=S)Nc2ccccc2)cc1	none
Cc1ccc(-c2nc(Nc3cccc(C)c3)sc2CC(=O)O)cc1	none
CCc1nc(C)cn1S(=O)(=O)c1cc(C)c(OC)c(C)c1C	CHO parental Ca 31
CN(C)CCCN(C(=O)c1ccc([N+](=O)[O-])s1)c1nc2cc3c(cc2s1)OCCO3	OX1R antag-2 78.2
Cc1ccc(C(=O)N/C(=C/c2ccc(-c3cc(C(F)(F)F)ccc3Cl)o2)C(=O)NCc2cccnc2)cc1	OX1R antag-2 36
O=C(NC(=S)N1CCN(c2ccc([N+](=O)[O-])cc2)CC1)c1ccc(F)cc1	OX1R antag-2 55.9
Cc1nc2ccccc2c2oc(C(=O)NCC3COc4ccccc4O3)cc12 (configuration not stated)	OX1R antag-2 85, CHO parental Ca 41
COc1ccccc1CNn1c(-c2cccc(C)c2)nc2ccccc2c1=O	OX1R antag-2 51.1
CCN1C(=O)[C@@H]2[C@H](C1=O)[C@@H]1C(=O)Nc3ccccc3C(=O)N1[C@@H]2c1ccc(Br)cc1	none
Cc1cc(C)c(O)c(NC(=S)NC(=O)Cc2ccccc2)c1	V1aR counter 28.6, OXTR ag 31.1
COc1ccc(CN(C(=O)CSc2nnc(-c3c[nH]c4ccccc34)o2)c2ccc(F)cc2)cc1OC	OX1R antag-2 81, CHO parental Ca 35
COc1ccc(OCc2nnc(SCC(=O)N3C(C)CCCC3C)o2)cc1 (configuration not stated)	none
COc1ccc(C2=NOC(Cn3nc(C(=O)NCc4ccccc4OC)cc3-c3ccccc3)C2)cc1 (configuration not stated)	none
CC(=O)c1cccc(NC(=O)C2CCCN2S(=O)(=O)c2cccc3cccnc23)c1 (configuration not stated)	OX1R antag-2 67
COC(Cc1ccccc1N1CCCC1=O)OC	none
O=c1ccc2ccc(Oc3ccc([N+](=O)[O-])cc3[N+](=O)[O-])cc2o1	OX1R antag-2 85.3
CCOc1ccc(NS(=O)(=O)c2ccc(C(=O)N(C)CC(=O)Nc3ccc(C)cc3)cc2)cc1	none
O=C1CCCN1c1ccc(S(=O)(=O)NCCOc2ccccc2)cc1	none
Cc1ccccc1OCC(=O)N(Cc1nnc(-c2ccc(Cl)cc2)o1)C(C)C	OX1R antag-2 39.3
O=C(N/N=C/c1cn(-c2cccs2)nc1-c1ccccc1)c1ccc(O)cc1	OX1R antag-2 65.3
CC(C)(C)C(=O)N1CCN(c2ncnc3scc(-c4ccccc4)c23)CC1	none
CCOC(=O)c1cccc(NC(=O)COc2ccc([N+](=O)[O-])cc2)c1	none
CCCCOc1ccccc1C(=O)NNC(=S)NC(=O)c1ccccc1[N+](=O)[O-]	none
COc1cccc(CNC(=O)C(NS(=O)(=O)c2ccc3c(c2)CCN3C(C)=O)C(C)C)c1 (configuration not stated)	none
Cc1cc(C)c(S(=O)(=O)Nc2cc(C)on2)c(C)c1	none
Cc1cc(C)c(OCC(=O)Nc2ccc3c(c2)OCO3)cc1C	CHO parental Ca 44.3
COc1ccc2oc3ccc(OC)cc3c(=O)c2c1	OX1R antag-2 62
Cc1ccc(C2=NN(C(=O)CN3CCN(C4CCS(=O)(=O)C4)CC3)C(c3ccco3)C2)cc1 (configuration not stated)	none
CCN(C(=O)COC(=O)c1cccnc1SC)C1CCCCC1	OX1R antag-2 57
Cc1ccccc1NC(=O)CCS(=O)(=O)c1cccc2nonc12	OX1R antag-2 55
CC(=O)Nc1ccc(NC(=O)C(=O)NCC(c2ccco2)N2CCc3ccccc3C2)cc1 (configuration not stated)	CHO parental Ca 48.9
